Experimental data published in ChEMBL document CHEMBL1153008, “Synthesis and antitubercular activity of novel 4-substituted imidazolyl-2,6-dimethyl-N3,N5-bisaryl-1,4-dihydropyridine-3,5-dicarboxamides” (2009).
Values after ≈ are worked out from the molar mass of the structure shown.

Tests used:
Format in all cases: functional
Raji = assay: Cytotoxicity against human Raji cells by MTT assay
[1] = Cytotoxicity against human Kga1 cells by MTT assay
HeLa = assay: Cytotoxicity against human HeLa cells by MTT assay
[2] = test system: Mycobacterium tuberculosis; assay: Antitubercular activity against Mycobacterium tuberculosis H37Rv ATCC 27294 after 21 days by agar proportion method; details: H37Rv ATCC 27294, 504 h
Summary of the method: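 Agar proportion method on Middlebrook 7H10 tubes against rifampicin/isoniazid-susceptible H37Rv. Inoculum: 4–7 day 7H9 broth culture at 37 °C, adjusted to McFarland no. 1, then diluted 10^-2 and 10^-4; 0.1 mL per tube. Incubated 21 days at 37 °C under 5–7% CO2. Colonies counted and compared with drug-free control. Two independent measurements.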

Jurkat = assay: Cytotoxicity against human Jurkat cells by MTT assay

CSc1ncc(C2C(C(=O)Nc3ccccn3)=C(C)NC(C)=C2C(=O)Nc2ccccn2)n1Nc1ccccc1
IC30 (Raji): > 100 µg/mL | IC30 [1]: > 100 µg/mL | IC30 (HeLa): 67.6 µg/mL (≈ 122 µM) | MIC [2]: > 16 µg/mL | IC30 (Jurkat): 13.5 µg/mL (≈ 24.4 µM)

NNC(=O)c1ccncc1 [ISONIAZID]
MIC [2]: 0.2 µg/mL (≈ 1.46 µM)

CSc1ncc(C2C(C(=O)Nc3cccc(Cl)c3)=C(C)NC(C)=C2C(=O)Nc2cccc(Cl)c2)n1Cc1ccccc1
IC30 (Raji): 69.2 µg/mL (≈ 112 µM) | IC30 [1]: 26.3 µg/mL (≈ 42.5 µM) | IC30 (HeLa): > 100 µg/mL | IC30 (Jurkat): 47.9 µg/mL (≈ 77.4 µM)

COc1cccc2c1C(=O)c1c(O)c3c(c(O)c1C2=O)C[C@@](O)(C(=O)CO)C[C@@H]3O[C@H]1C[C@H](N)[C@H](O)[C@H](C)O1 [DOXORUBICIN]
IC30 (Raji): 1.51 µg/mL (≈ 2.78 µM) | IC30 (Jurkat): 2.13 µg/mL (≈ 3.92 µM)

CSc1ncc(C2C(C(=O)Nc3ccc(Br)cc3)=C(C)NC(C)=C2C(=O)Nc2ccc(Br)cc2)n1Nc1ccccc1
MIC [2]: > 16 µg/mL

CSc1ncc(C2C(C(=O)Nc3ccc(Cl)cc3)=C(C)NC(C)=C2C(=O)Nc2ccc(Cl)cc2)n1Nc1ccccc1
MIC [2]: > 16 µg/mL

CSc1ncc(C2C(C(=O)Nc3ccccc3Cl)=C(C)NC(C)=C2C(=O)Nc2ccccc2Cl)n1Nc1ccccc1
IC30 (Raji): 43.6 µg/mL (≈ 70.5 µM) | IC30 [1]: > 100 µg/mL | IC30 (HeLa): > 100 µg/mL | MIC [2]: > 16 µg/mL | IC30 (Jurkat): 7.76 µg/mL (≈ 12.5 µM)

CSc1ncc(C2C(C(=O)Nc3cccnc3)=C(C)NC(C)=C2C(=O)Nc2cccnc2)n1Cc1ccccc1
IC30 (Raji): 75.8 µg/mL (≈ 137 µM) | IC30 [1]: 27.5 µg/mL (≈ 49.9 µM) | IC30 (HeLa): 91.2 µg/mL (≈ 165 µM) | IC30 (Jurkat): 37.1 µg/mL (≈ 67.3 µM)

CO[C@H]1/C=C/O[C@@]2(C)Oc3c(C)c(O)c4c(O)c(c(/C=N/N5CCN(C)CC5)c(O)c4c3C2=O)NC(=O)/C(C)=C\C=C\[C@H](C)[C@H](O)[C@@H](C)[C@@H](O)[C@@H](C)[C@H](OC(C)=O)[C@@H]1C [RIFAMPIN]
MIC [2]: 1 µg/mL (≈ 1.22 µM)

CSc1ncc(C2C(C(=O)Nc3cccc(Cl)c3)=C(C)NC(C)=C2C(=O)Nc2cccc(Cl)c2)n1Nc1ccccc1
MIC [2]: > 16 µg/mL

CSc1ncc(C2C(C(=O)Nc3cccnc3)=C(C)NC(C)=C2C(=O)Nc2cccnc2)n1Nc1ccccc1
MIC [2]: > 16 µg/mL

CSc1ncc(C2C(C(=O)Nc3ccccn3)=C(C)NC(C)=C2C(=O)Nc2ccccn2)n1Cc1ccccc1
IC30 (Raji): 60.2 µg/mL (≈ 109 µM) | IC30 [1]: 19.1 µg/mL (≈ 34.5 µM) | IC30 (HeLa): > 100 µg/mL | IC30 (Jurkat): 43.6 µg/mL (≈ 79.1 µM)

CSc1ncc(C2C(C(=O)Nc3ccc(Cl)cc3)=C(C)NC(C)=C2C(=O)Nc2ccc(Cl)cc2)n1Cc1ccccc1
IC30 (Raji): 85.1 µg/mL (≈ 138 µM) | IC30 [1]: 58.9 µg/mL (≈ 95.2 µM) | IC30 (HeLa): > 100 µg/mL | IC30 (Jurkat): 12.3 µg/mL (≈ 19.9 µM)
